How the values were obtained:
[1] = biological target: D(2) dopamine receptor (Homo sapiens, UniProt P14416); assay: In vitro binding affinity against recombinant human dopamine receptor D2L […]
In short: (§1)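 Affinities are Ki values (nM) at human D2L and human 5-HT2A receptors, reported as mean ± SEM of three independent experiments.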

[2] = biological target: 5-hydroxytryptamine receptor 2A (Homo sapiens, UniProt P28223); assay: In vitro binding affinity against recombinant human 5-hydroxytryptamine 2A receptor […]; in short: as §1
5-hydroxytryptamine receptor 2A, sequence (P28223 whole entry): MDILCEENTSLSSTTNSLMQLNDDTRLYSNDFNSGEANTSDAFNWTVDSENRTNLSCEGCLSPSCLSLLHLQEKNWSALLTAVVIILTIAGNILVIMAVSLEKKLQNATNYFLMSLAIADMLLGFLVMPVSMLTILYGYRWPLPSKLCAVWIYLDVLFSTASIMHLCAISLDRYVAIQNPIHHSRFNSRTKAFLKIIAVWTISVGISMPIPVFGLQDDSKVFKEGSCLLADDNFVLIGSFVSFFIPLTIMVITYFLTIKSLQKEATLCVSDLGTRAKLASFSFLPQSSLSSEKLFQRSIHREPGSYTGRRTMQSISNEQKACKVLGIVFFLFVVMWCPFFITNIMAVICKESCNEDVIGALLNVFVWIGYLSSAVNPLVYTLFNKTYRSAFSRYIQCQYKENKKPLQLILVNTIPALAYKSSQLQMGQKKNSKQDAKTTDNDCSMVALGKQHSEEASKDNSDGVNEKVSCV

D(2) dopamine receptor, sequence (P14416 whole entry): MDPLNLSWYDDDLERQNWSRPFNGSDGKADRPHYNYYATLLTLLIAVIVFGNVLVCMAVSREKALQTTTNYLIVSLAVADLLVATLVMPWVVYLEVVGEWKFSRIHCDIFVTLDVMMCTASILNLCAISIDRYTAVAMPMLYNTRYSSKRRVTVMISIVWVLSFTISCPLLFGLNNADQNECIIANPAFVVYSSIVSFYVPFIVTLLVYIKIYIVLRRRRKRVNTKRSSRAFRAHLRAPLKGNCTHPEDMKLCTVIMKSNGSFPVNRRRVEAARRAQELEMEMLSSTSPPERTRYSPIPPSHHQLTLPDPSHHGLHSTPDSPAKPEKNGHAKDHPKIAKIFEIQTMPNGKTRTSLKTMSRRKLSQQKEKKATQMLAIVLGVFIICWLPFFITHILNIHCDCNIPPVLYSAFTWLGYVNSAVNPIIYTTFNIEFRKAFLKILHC

Ki [1] [µM]	Ki [2] [µM]	Compound
0.0062	0.0147	CCN1CCN(c2cc(-c3ccc(F)cc3)c3c(n2)CCC[C@@H](O)CC3)CC1
0.0212	0.0185	CCN1CCN(c2cc(-c3ccc(F)cc3)c3c(n2)CCC[C@H](O)CC3)CC1
0.0036	0.00967	CCN1CCN(c2cc(-c3ccc(F)cc3)c3c(n2)CC[C@H](O)CCC3)CC1
0.0119	0.0179	CCN1CCN(c2cc(-c3ccc(F)cc3)c3c(n2)CC[C@@H](O)CCC3)CC1
0.00014	0.00081	CCN1CCN(c2cc(-c3ccc(F)cc3)c3c(n2)CCCCCC3)CC1 [BLONANSERIN]

From ChEMBL document CHEMBL1141892, “Syntheses and properties of the major hydroxy metabolites in humans of blonanserin AD-5423, a novel antipsychotic agent” (Bioorg Med Chem Lett, 2005)
